ChEMBL document CHEMBL3421570, “Combinatorial Libraries As a Tool for the Discovery of Novel, Broad-Spectrum Antibacterial Agents Targeting the ESKAPE Pathogens” (J Med Chem, 2015)
Values after ≈ are worked out from the molar mass of the structure shown. Active and inactive are the calls of the source. The calls are words filed in the database; no cut-off is given here.

How the values were obtained:
Acinetobacter baumannii [1] = assay: Bactericidal activity against Acinetobacter baumannii after 24 hrs; format: functional
Enterobacter cloacae [2] = assay: Antibiofilm activity against Enterobacter cloacae incubated for 24 hrs followed by biofilm resuspension in PBS and measured after 24 hrs; format: functional
How it was run: (§1)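 Biofilms grown 24 h in 96-well plates from overnight cultures standardized to OD600 0.5 in fresh medium (human serum only for S. aureus; TSB for Gram-positives, LB for Gram-negatives). Medium then replaced with fresh medium containing a concentration range above and below MIC, 37°C overnight. After 24 h biofilm resuspended in PBS, serially diluted, plated in duplicate, CFU counted after 24 h at 37°C. Activity relative to untreated; three technical replicates; MBEC50 reported.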

Acinetobacter baumannii [3] = assay: Antimicrobial activity against Acinetobacter baumannii assessed as inhibition of microbial growth after 24 hrs; format: functional
How it was run: (§2)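 Broth microdilution against multidrug-resistant clinical ESKAPE isolates. Overnight cultures (TSB for Gram-positives, LB for Gram-negatives) diluted 1:1000 in fresh medium, compound in DMF (≤2.0% DMF) added at decreasing concentrations, 37°C.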

Klebsiella pneumoniae [4] = assay: Ratio of MIC for Klebsiella pneumoniae measured after 8 cycle passage to MIC for wild type Klebsiella pneumoniae; format: functional
Klebsiella pneumoniae [5] = assay: Antibiofilm activity against Klebsiella pneumoniae incubated for 24 hrs followed by biofilm resuspension in PBS and measured after 24 hrs; format: functional; how it was run: as §1
[6] = Selectivity index, ratio of IC50 for human A549 cells to MIC for Acinetobacter baumannii
Pseudomonas aeruginosa [7] = assay: Antimicrobial activity against Pseudomonas aeruginosa assessed as inhibition of microbial growth at 45 uM after 24 hrs; format: functional, organism-based
How it was run: (§3)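 Broth microdilution single-concentration read: overnight cultures diluted 1:1000, compound in DMF (≤2.0%) added, 37°C for 24 h, growth inhibition scored visually by lack of turbidity; triplicate. Gram-positives grown in TSB, Gram-negatives in LB.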

Pseudomonas aeruginosa [8] = assay: Bactericidal activity against Pseudomonas aeruginosa after 24 hrs; format: functional
Acinetobacter baumannii [9] = assay: Induction of spontaneous mutation in Acinetobacter baumannii at 2 to 10 MIC; format: functional, organism-based
[10] = Selectivity index, ratio of IC50 for human A549 cells to MIC for Staphylococcus aureus
Acinetobacter baumannii [11] = assay: Ratio of MIC for Acinetobacter baumannii measured after 8 cycle passage to MIC for wild type Acinetobacter baumannii; format: functional
Klebsiella pneumoniae [12] = assay: Induction of spontaneous mutation in Klebsiella pneumoniae at 2 to 10 MIC; format: functional, organism-based
Enterococcus faecium [13] = assay: Induction of spontaneous mutation in Enterococcus faecium at 2 to 10 MIC; format: functional, organism-based
Staphylococcus aureus [14] = assay: Ratio of MIC for Staphylococcus aureus measured after 8 cycle passage to MIC for wild type Staphylococcus aureus; format: functional
Enterobacter cloacae [15] = assay: Antimicrobial activity against Enterobacter cloacae assessed as inhibition of microbial growth at 45 uM after 24 hrs; format: functional, organism-based; how it was run: as §3
Enterococcus faecium [16] = assay: Antimicrobial activity against Enterococcus faecium assessed as inhibition of microbial growth at 45 uM after 24 hrs; format: functional, organism-based; how it was run: as §3
Staphylococcus aureus [17] = assay: Bactericidal activity against Staphylococcus aureus after 24 hrs; format: functional
[18] = Selectivity index, ratio of IC50 for human A549 cells to MIC for Klebsiella pneumoniae
Staphylococcus aureus [19] = assay: Antimicrobial activity against Staphylococcus aureus assessed as inhibition of microbial growth at 45 uM after 24 hrs; format: functional, organism-based; how it was run: as §3
Acinetobacter baumannii [20] = assay: Antimicrobial activity against Acinetobacter baumannii assessed as inhibition of microbial growth at 45 uM after 24 hrs; format: functional, organism-based; how it was run: as §3
Staphylococcus aureus [21] = assay: Antimicrobial activity against Staphylococcus aureus USA300 strain FPR3757 infected in mouse model of lethal peritonitis assessed as mouse survival at 2 uM, im dosed 1 hr post infection and measured after 5 days post infection; format: functional, organism-based
How it was run: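 Mice, six per group, infected i.p. with 1 × 10^8 CFU ml−1 S. aureus USA300 FPR3757 in PBS with 5% mucin. Compound given i.m. at 2 μM 1 h later; vehicle 45% w/v (2-hydroxypropyl)-β-cyclodextrin in water i.v.; vancomycin i.v. as control. Monitored twice daily for 5 days, pre-moribund animals euthanized. Survival compared by log-rank test.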

Enterobacter cloacae [22] = assay: Induction of spontaneous mutation in Enterobacter cloacae at 2 to 10 MIC; format: functional, organism-based
Enterobacter cloacae [23] = assay: Antimicrobial activity against Enterobacter cloacae isolate 1446 assessed as inhibition of microbial growth in presence of 100 uM efflux pump inhibitor reserpine after 24 hrs; format: functional, organism-based
[24] = Cytotoxicity against human A549 cells assessed as cell viability recovery at 45 uM after 48 hrs by MTT assay; format: cell-based; details: read-out: Activity
How it was run: (§4)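 A549 cells grown in F-12K with L-glutamine, 10% FBS, 1% penicillin-streptomycin, seeded at 1.0 × 10^5 ml−1, allowed to adhere 24 h (37°C, 5% CO2), then exposed to compound in 45% w/v (2-hydroxypropyl)-β-cyclodextrin vehicle for 48 h. MTT 4 h, formazan solubilized in DMSO, absorbance 540 nm. Percent recovery versus vehicle-only; IC50 derived; at least three independent experiments.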

Staphylococcus aureus [25] = assay: Antimicrobial activity against Staphylococcus aureus assessed as inhibition of microbial growth after 24 hrs; format: functional; how it was run: as §2
Staphylococcus aureus [26] = assay: Bactericidal activity against methicillin-resistant Staphylococcus aureus at MIC measured after drug wash out after 120 mins by time kill assay; format: functional
How it was run: (§5)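 MRSA from stationary phase was regrown 3 h in TSB and seeded at OD600 0.5. […] After 120 min, cells were centrifuged and washed, serially diluted and plated for CFU. Percent recovery is relative to no-drug controls.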

Staphylococcus aureus [27] = assay: Effect on bacterial density of methicillin-resistant Staphylococcus aureus at MIC measured over 2 hrs period by time kill assay; format: functional, organism-based
Enterobacter cloacae [28] = assay: Antimicrobial activity against Enterobacter cloacae assessed as inhibition of microbial growth after 24 hrs; format: functional; how it was run: as §2
Staphylococcus aureus [29] = assay: Induction of spontaneous mutation in Staphylococcus aureus at 2 to 10 MIC; format: functional, organism-based
Enterococcus faecium [30] = assay: Bactericidal activity against Enterococcus faecium after 24 hrs; format: functional
Pseudomonas aeruginosa [31] = assay: Induction of spontaneous mutation in Pseudomonas aeruginosa at 2 to 10 MIC; format: functional, organism-based; details: 2 to 10 x MIC
[32] = Selectivity index, ratio of IC50 for human A549 cells to MIC for Pseudomonas aeruginosa
[33] = Selectivity index, ratio of IC50 for human A549 cells to MIC for Enterobacter cloacae
Acinetobacter baumannii [34] = assay: Antibiofilm activity against Acinetobacter baumannii incubated for 24 hrs followed by biofilm resuspension in PBS and measured after 24 hrs; format: functional; how it was run: as §1
[35] = Selectivity index, ratio of IC50 for human A549 cells to MIC for Enterococcus faecium
Klebsiella pneumoniae [36] = assay: Antimicrobial activity against Klebsiella pneumoniae assessed as inhibition of microbial growth after 24 hrs; format: functional; how it was run: as §2
Klebsiella pneumoniae [37] = assay: Antimicrobial activity against Klebsiella pneumoniae assessed as inhibition of microbial growth at 45 uM after 24 hrs; format: functional, organism-based; how it was run: as §3
Pseudomonas aeruginosa [38] = assay: Antimicrobial activity against Pseudomonas aeruginosa assessed as inhibition of microbial growth after 24 hrs; format: functional; how it was run: as §2
Pseudomonas aeruginosa [39] = assay: Antibiofilm activity against Pseudomonas aeruginosa incubated for 24 hrs followed by biofilm resuspension in PBS and measured after 24 hrs; format: functional; how it was run: as §1
[40] = Induction of hemolysis in human RBC at 10 uM incubated for 15 mins; format: cell-based, Erythrocyte; details: red blood cells, read-out: Activity
How it was run: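 Human RBCs from whole blood, resuspended 20% v/v in HA buffer (NaCl, CaCl2), compound 10 μM, 15 min at 37°C. Centrifuged 5,500 g for 1 min, supernatant OD543 read. Percent hemolysis against DMF vehicle (0%) and 1.0% Triton X-100 (100%); triplicate.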

Staphylococcus aureus [41] = assay: Bactericidal activity against methicillin-resistant Staphylococcus aureus assessed as cell survival recovery at MIC measured after drug wash out after 120 mins by time kill assay; format: functional; how it was run: as §5
Enterobacter cloacae [42] = assay: Bactericidal activity against Enterobacter cloacae after 24 hrs; format: functional
Enterococcus faecium [43] = assay: Antimicrobial activity against Enterococcus faecium assessed as inhibition of microbial growth after 24 hrs; format: functional; how it was run: as §2
A549 = assay: Cytotoxicity against human A549 cells after 48 hrs by MTT assay; format: cell-based; details: A549, 48 h; how it was run: as §4
Enterobacter cloacae [44] = assay: Ratio of MIC for Enterobacter cloacae measured after 8 cycle passage to MIC for wild type Enterobacter cloacae; format: functional
Enterococcus faecium [45] = assay: Antibiofilm activity against Enterococcus faecium incubated for 24 hrs followed by biofilm resuspension in PBS and measured after 24 hrs; format: functional; how it was run: as §1
Staphylococcus aureus [46] = assay: Antibiofilm activity against Staphylococcus aureus incubated for 24 hrs followed by biofilm resuspension in PBS and measured after 24 hrs; format: functional; how it was run: as §1
[47] = Cytotoxicity against human A549 cells assessed as cell viability recovery up to 225 uM after 48 hrs by MTT assay; format: cell-based; details: read-out: Activity; how it was run: as §4
Klebsiella pneumoniae [48] = assay: Bactericidal activity against Klebsiella pneumoniae after 24 hrs; format: functional

CCCCCCCN1C(=N)N(CCCC[C@H]2CNC(=N)N2CCc2cccc(C(F)(F)F)c2)C[C@@H]1CC1CCCCC1
MBC90 (Acinetobacter baumannii [1]): 3.2 µM (≈ 1.89 µg/mL) | MBEC50 (Enterobacter cloacae [2]): 15 µM | MIC (Acinetobacter baumannii [3]): 1.5 µM | Ratio (Klebsiella pneumoniae [4]): <=8 | MBEC50 (Klebsiella pneumoniae [5]): 4.8 µM | Selectivity Index [6]: 43 | growth inhibition (GI) (Pseudomonas aeruginosa [7]): Active | MBC90 (Pseudomonas aeruginosa [8]): 14 µM (≈ 8.27 µg/mL) | Activity (Acinetobacter baumannii [9]): inactive | Selectivity Index [10]: 43 | Ratio (Acinetobacter baumannii [11]): <=8 | Activity (Klebsiella pneumoniae [12]): inactive | Activity (Enterococcus faecium [13]): inactive | Ratio (Staphylococcus aureus [14]): 4 | growth inhibition (GI) (Enterobacter cloacae [15]): Active | growth inhibition (GI) (Enterococcus faecium [16]): Active | MBC90 (Staphylococcus aureus [17]): 3.3 µM (≈ 1.95 µg/mL) | Selectivity Index [18]: 43 | growth inhibition (GI) (Staphylococcus aureus [19]): Active | growth inhibition (GI) (Acinetobacter baumannii [20]): Active | Activity (Staphylococcus aureus [21]): Active | Activity (Enterobacter cloacae [22]): inactive | growth inhibition (GI) (Enterobacter cloacae [23]): Active | viability at 48 h, 45 µM [24]: > 60% | MIC (Staphylococcus aureus [25]): 1.5 µM | fold change (FC) (Staphylococcus aureus [26]): 2.5 | Activity (Staphylococcus aureus [27]): inactive | MIC (Enterobacter cloacae [28]): 1.5 µM | Activity (Staphylococcus aureus [29]): inactive | MBC90 (Enterococcus faecium [30]): 3.3 µM (≈ 1.95 µg/mL) | Activity (Pseudomonas aeruginosa [31]): inactive | Selectivity Index [32]: 43 | Selectivity Index [33]: 43 | MBEC50 (Acinetobacter baumannii [34]): 13 µM | Selectivity Index [35]: 43 | MIC (Klebsiella pneumoniae [36]): 1.5 µM | growth inhibition (GI) (Klebsiella pneumoniae [37]): Active | MIC (Pseudomonas aeruginosa [38]): 1.5 µM | MBEC50 (Pseudomonas aeruginosa [39]): 46 µM | hemolysis at 0.25 h, 10 µM [40]: 0.34% | Survival (Staphylococcus aureus [41]): 0.2% | MBC90 (Enterobacter cloacae [42]): 6.4 µM (≈ 3.78 µg/mL) | MIC (Enterococcus faecium [43]): 1.5 µM | IC50 (A549): 66 µM | Ratio (Enterobacter cloacae [44]): <=8 | MBEC50 (Enterococcus faecium [45]): 26 µM | MBEC50 (Staphylococcus aureus [46]): 4.4 µM | viability at 48 h [47]: ≥ 33% | MBC90 (Klebsiella pneumoniae [48]): 2.2 µM (≈ 1.3 µg/mL)
